According to ChEMBL document CHEMBL4038328, “Structure-Guided Optimization of HIV Integrase Strand Transfer Inhibitors” (J Med Chem, 2017):

Columns and labels:
[1] = system: Human immunodeficiency virus 1; test: Selectivity ratio of EC50 for VSV-G pseudotyped HIV1 harboring integrase G140S/Q148H mutant infected in HOS cells to EC50 for VSV-G pseudotyped HIV1 harboring wild-type integrase infected in HOS cells; assay type: functional
Outline: (§1)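 Fold change is the EC50 against the mutant-IN vector divided by the EC50 against the WT-IN vector. Both come from the single-round luciferase infectivity assay in HOS cells, with a 3 h compound pretreatment followed by 48 h infection.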

[2] = system: Human immunodeficiency virus 1; test: Selectivity ratio of EC50 for VSV-G pseudotyped HIV1 harboring integrase R263K mutant infected in HOS cells to EC50 for VSV-G pseudotyped HIV1 harboring wild-type integrase infected in HOS cells; assay type: functional; outline: as §1
[3] = system: Human immunodeficiency virus 1; test: Antiviral activity against VSV-G pseudotyped HIV1 harboring integrase G118R mutant infected in HOS cells pretreated […] for 3 hrs followed by viral infection measured after 48 hrs by luciferase reporter gene assay; assay type: functional, cell-based; settings: Human immunodeficiency virus 1, HOS
Outline: (§2)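 Single-round luciferase HIV-1 vector (pNLNgoMIVR−ΔLUC carrying WT or mutant IN) was pseudotyped with VSV-g by calcium phosphate co-transfection of 293 cells, and supernatant was harvested after 48 h. HOS cells were seeded at 4000/well in DMEM with 5% FBS and 5% newborn calf serum. They were pretreated 3 h at 37 °C with 5–0.0001 μM (11 serial dilutions), then infected for 48 h. Luminescence was normalized to untreated cells, and EC50 came from nonlinear regression.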

[4] = system: Human immunodeficiency virus 1; test: Antiviral activity against VSV-G pseudotyped HIV1 harboring integrase G140S/Q148H double mutant infected in HOS cells pretreated […] for 3 hrs followed by viral infection measured after 48 hrs by luciferase reporter gene assay; assay type: functional, cell-based; settings: Human immunodeficiency virus 1, HOS; outline: as §2
[5] = system: Human immunodeficiency virus 1; test: Antiviral activity against VSV-G pseudotyped HIV1 harboring integrase T66I mutant infected in HOS cells pretreated […] for 3 hrs followed by viral infection measured after 48 hrs by luciferase reporter gene assay; assay type: functional, cell-based; settings: Human immunodeficiency virus 1, HOS; outline: as §2
[6] = system: Human immunodeficiency virus 1; test: Antiviral activity against VSV-G pseudotyped HIV1 harboring wild-type integrase infected in HOS cells pretreated […] for 3 hrs followed by viral infection measured after 48 hrs by luciferase reporter gene assay; assay type: functional, cell-based; settings: Human immunodeficiency virus 1, HOS; outline: as §2
[7] = system: Human immunodeficiency virus 1; test: Antiviral activity against VSV-G pseudotyped HIV1 harboring integrase H51Y/R263K double mutant infected in HOS cells pretreated […] for 3 hrs followed by viral infection measured after 48 hrs by luciferase reporter gene assay; assay type: functional, cell-based; settings: Human immunodeficiency virus 1, HOS; outline: as §2
[8] = system: Human immunodeficiency virus 1; test: Selectivity ratio of EC50 for VSV-G pseudotyped HIV1 harboring integrase H51Y mutant infected in HOS cells to EC50 for VSV-G pseudotyped HIV1 harboring wild-type integrase infected in HOS cells; assay type: functional; outline: as §1
[9] = system: HOS; test: Cytotoxicity against HOS cells assessed as reduction in cell viability after 48 hrs by ATPLite luminescence assay; assay type: cell-based; settings: human, hos, 48 h
Outline: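 HOS cells seeded at 4000 per well the day before, exposed to compounds over 250 to 0.05 μM at 37 °C for 48 h. ATP measured by luminescence after lysis and 20 min signal development at room temperature.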

[10] = system: Human immunodeficiency virus 1; test: Selectivity ratio of EC50 for VSV-G pseudotyped HIV1 harboring integrase E92Q mutant infected in HOS cells to EC50 for VSV-G pseudotyped HIV1 harboring wild-type integrase infected in HOS cells; assay type: functional; outline: as §1
[11] = system: Human immunodeficiency virus 1; test: Selectivity ratio of EC50 for VSV-G pseudotyped HIV1 harboring integrase T66I mutant infected in HOS cells to EC50 for VSV-G pseudotyped HIV1 harboring wild-type integrase infected in HOS cells; assay type: functional; outline: as §1
[12] = system: Human immunodeficiency virus 1; test: Antiviral activity against VSV-G pseudotyped HIV1 harboring integrase E92Q mutant infected in HOS cells pretreated […] for 3 hrs followed by viral infection measured after 48 hrs by luciferase reporter gene assay; assay type: functional, cell-based; settings: Human immunodeficiency virus 1, HOS; outline: as §2
[13] = system: Human immunodeficiency virus 1; test: Selectivity ratio of EC50 for VSV-G pseudotyped HIV1 harboring integrase G118R mutant infected in HOS cells to EC50 for VSV-G pseudotyped HIV1 harboring wild-type integrase infected in HOS cells; assay type: functional; outline: as §1
[14] = system: Human immunodeficiency virus 1; test: Antiviral activity against VSV-G pseudotyped HIV1 harboring integrase R263K mutant infected in HOS cells pretreated […] for 3 hrs followed by viral infection measured after 48 hrs by luciferase reporter gene assay; assay type: functional, cell-based; settings: Human immunodeficiency virus 1, HOS; outline: as §2
[15] = system: Human immunodeficiency virus 1; test: Selectivity ratio of EC50 for VSV-G pseudotyped HIV1 harboring integrase H51Y/R263K double mutant infected in HOS cells to EC50 for VSV-G pseudotyped HIV1 harboring wild-type integrase infected in HOS cells; assay type: functional; outline: as §1
[16] = system: Human immunodeficiency virus 1; test: Antiviral activity against VSV-G pseudotyped HIV1 harboring integrase Y143R mutant infected in HOS cells pretreated […] for 3 hrs followed by viral infection measured after 48 hrs by luciferase reporter gene assay; assay type: functional, cell-based; settings: Human immunodeficiency virus 1, HOS; outline: as §2
[17] = Inhibition of HIV1 integrase strand transfer activity using 5'-end 32P labeled DNA substrate measured after 2 hrs by PAGE based phosphor imaging method; design: species or system Human immunodeficiency virus 1
Outline: (§3)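 Gel-based assay, Mg2+ cofactor: 400 nM integrase with 20 nM DNA substrate 5′-32P-labeled on transferred strand in 50 mM MOPS pH 7.2, 7.5 mM MgCl2, 14 mM 2-mercaptoethanol, inhibitor or DMSO; 2 h at 37 °C. Stopped with formamide/SDS loading buffer; products resolved on 16% denaturing polyacrylamide gels, quantified by phosphorimaging.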

[18] = system: Human immunodeficiency virus 1; test: Selectivity ratio of EC50 for VSV-G pseudotyped HIV1 harboring integrase Y143R mutant infected in HOS cells to EC50 for VSV-G pseudotyped HIV1 harboring wild-type integrase infected in HOS cells; assay type: functional; outline: as §1
[19] = system: Human immunodeficiency virus 1; test: Antiviral activity against VSV-G pseudotyped HIV1 harboring integrase H51Y mutant infected in HOS cells pretreated […] for 3 hrs followed by viral infection measured after 48 hrs by luciferase reporter gene assay; assay type: functional, cell-based; settings: Human immunodeficiency virus 1, HOS; outline: as §2
[20] = system: Human immunodeficiency virus 1; test: Antiviral activity against VSV-G pseudotyped HIV1 harboring integrase N155H mutant infected in HOS cells pretreated […] for 3 hrs followed by viral infection measured after 48 hrs by luciferase reporter gene assay; assay type: functional, cell-based; settings: Human immunodeficiency virus 1, HOS; outline: as §2
[21] = Inhibition of HIV1 integrase 3' processing activity using 5'-end 32P labeled DNA substrate measured after 2 hrs by PAGE based phosphor imaging method; design: species or system Human immunodeficiency virus 1; outline: as §3
[22] = system: Human immunodeficiency virus 1; test: Selectivity ratio of EC50 for VSV-G pseudotyped HIV1 harboring integrase N155H mutant infected in HOS cells to EC50 for VSV-G pseudotyped HIV1 harboring wild-type integrase infected in HOS cells; assay type: functional; outline: as §1
[23] = system: Human immunodeficiency virus 1; test: Antiviral activity against VSV-G pseudotyped HIV1 harboring integrase Y143R mutant infected in HOS cells pretreated […] for 3 hrs followed by viral infection measured after 48 hrs by luciferase reporter gene assay relative to dolutegravir; assay type: functional
[24] = system: Human immunodeficiency virus 1; test: Antiviral activity against VSV-G pseudotyped HIV1 harboring integrase H51Y mutant infected in HOS cells pretreated […] for 3 hrs followed by viral infection measured after 48 hrs by luciferase reporter gene assay relative to dolutegravir; assay type: functional
[25] = system: Human immunodeficiency virus 1; test: Antiviral activity against VSV-G pseudotyped HIV1 harboring integrase G118R mutant infected in HOS cells pretreated […] for 3 hrs followed by viral infection measured after 48 hrs by luciferase reporter gene assay relative to dolutegravir; assay type: functional
[26] = system: Human immunodeficiency virus 1; test: Antiviral activity against VSV-G pseudotyped HIV1 harboring integrase R263K mutant infected in HOS cells pretreated […] for 3 hrs followed by viral infection measured after 48 hrs by luciferase reporter gene assay relative to dolutegravir; assay type: functional
[27] = system: Human immunodeficiency virus 1; test: Antiviral activity against VSV-G pseudotyped HIV1 harboring wild-type integrase infected in HOS cells pretreated […] for 3 hrs followed by viral infection measured after 48 hrs by luciferase reporter gene assay relative to dolutegravir; assay type: functional
[28] = system: Human immunodeficiency virus 1; test: Antiviral activity against VSV-G pseudotyped HIV1 harboring integrase N155H mutant infected in HOS cells pretreated […] for 3 hrs followed by viral infection measured after 48 hrs by luciferase reporter gene assay relative to dolutegravir; assay type: functional
[29] = system: Human immunodeficiency virus 1; test: Antiviral activity against VSV-G pseudotyped HIV1 harboring integrase T66I mutant infected in HOS cells pretreated […] for 3 hrs followed by viral infection measured after 48 hrs by luciferase reporter gene assay relative to dolutegravir; assay type: functional
[30] = system: Human immunodeficiency virus 1; test: Antiviral activity against VSV-G pseudotyped HIV1 harboring integrase H51Y/R263K double mutant infected in HOS cells pretreated […] for 3 hrs followed by viral infection measured after 48 hrs by luciferase reporter gene assay relative to dolutegravir; assay type: functional
[31] = system: Human immunodeficiency virus 1; test: Antiviral activity against VSV-G pseudotyped HIV1 harboring integrase G140S/Q148H double mutant infected in HOS cells pretreated […] for 3 hrs followed by viral infection measured after 48 hrs by luciferase reporter gene assay relative to dolutegravir; assay type: functional
[32] = system: Human immunodeficiency virus 1; test: Antiviral activity against VSV-G pseudotyped HIV1 harboring integrase E92Q mutant infected in HOS cells pretreated […] for 3 hrs followed by viral infection measured after 48 hrs by luciferase reporter gene assay relative to dolutegravir; assay type: functional

SMILES | Ratio EC50 [1] | Ratio EC50 [2] | EC50 [3] [nM] | EC50 [4] [nM] | EC50 [5] [nM] | EC50 [6] [nM] | EC50 [7] [nM] | Ratio EC50 [8] | CC50 [9] [nM] | Ratio EC50 [10] | Ratio EC50 [11] | EC50 [12] [nM] | Ratio EC50 [13] | EC50 [14] [nM] | Ratio EC50 [15] | EC50 [16] [nM] | IC50 [17] [nM] | Ratio EC50 [18] | EC50 [19] [nM] | IC50 [21] [nM] | other results
CC(=O)OCCCc1cnc2c(c1)c(N)c(C(=O)NCc1ccc(F)cc1F)c(=O)n2O | 9 | 1 | 5.9 | 13 | 0.75 | 1.4 | 3.9 | 0.6 | > 250000 | 1 | 0.5 | 1.2 | 4 | 1.8 | 3 | 2.9 | 10 | 2 | 0.8 | 14300 | EC50 [20]: 5.4 nM; Ratio EC50 [22]: 4
COC(=O)CCc1cnc2c(c1)c(N)c(C(=O)NCc1ccc(F)cc1F)c(=O)n2O | 8 | 0.7 | 4.8 | 5.3 | 0.53 | 0.67 | 2.4 | 0.9 | > 250000 | 3 | 0.8 | 2 | 7 | 0.5 | 3 | 0.67 | 3.1 | 1 | 0.63 | 2900 | fold change (FC) [23]: 0.16; fold change (FC) [24]: 0.2; fold change (FC) [25]: 0.37; fold change (FC) [26]: 0.05; fold change (FC) [27]: 0.42; fold change (FC) [28]: 0.64; fold change (FC) [29]: 0.59; fold change (FC) [30]: 0.15; fold change (FC) [31]: 0.91; fold change (FC) [32]: 0.87; Ratio EC50 [22]: 3
COC(=O)CCc1cnc2c(c1)c(NCCO)c(C(=O)NCc1ccc(F)cc1F)c(=O)n2O | 4 | 2 | 4.8 | 16 | 0.62 | 4.1 | 2.5 | 2 | > 250000 | 0.7 | 0.2 | 2.7 | 1 | 6.5 | 0.9 | 3.8 | 3.1 | 0.9 | 6.9 | 3200 | EC50 [20]: 3.9 nM; Ratio EC50 [22]: 1
